Results reported in ChEMBL document CHEMBL1132183 (J Med Chem, 1999).

Experiments:
[1] = molecular target: T1, 5-hydroxytryptamine receptor 1A (Homo sapiens) (UniProt P08908); details: HeLa
T1 sequence (whole entry): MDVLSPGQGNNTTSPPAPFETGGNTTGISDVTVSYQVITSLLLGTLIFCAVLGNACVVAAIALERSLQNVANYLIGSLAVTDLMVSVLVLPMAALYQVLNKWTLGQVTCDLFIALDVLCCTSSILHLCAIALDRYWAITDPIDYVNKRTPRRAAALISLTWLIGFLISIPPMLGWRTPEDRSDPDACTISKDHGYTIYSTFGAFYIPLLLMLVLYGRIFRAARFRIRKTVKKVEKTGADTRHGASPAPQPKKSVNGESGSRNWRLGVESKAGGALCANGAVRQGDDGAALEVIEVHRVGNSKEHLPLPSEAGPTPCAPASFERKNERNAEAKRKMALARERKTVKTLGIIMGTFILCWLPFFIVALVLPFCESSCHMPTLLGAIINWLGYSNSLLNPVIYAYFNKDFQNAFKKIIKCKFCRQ

[2] = molecular target: T1, 5-hydroxytryptamine receptor 1A (Homo sapiens); details: HeLa; remark: listed apart in the source
[3] = molecular target: T2, Adrenergic receptor alpha-2 (Rattus norvegicus, UniProt P22086+P19328+P22909); test: Displacement of [3H]rauwolscine from rat brain Alpha-2 adrenergic receptor
T2 sequence (P22086 whole entry): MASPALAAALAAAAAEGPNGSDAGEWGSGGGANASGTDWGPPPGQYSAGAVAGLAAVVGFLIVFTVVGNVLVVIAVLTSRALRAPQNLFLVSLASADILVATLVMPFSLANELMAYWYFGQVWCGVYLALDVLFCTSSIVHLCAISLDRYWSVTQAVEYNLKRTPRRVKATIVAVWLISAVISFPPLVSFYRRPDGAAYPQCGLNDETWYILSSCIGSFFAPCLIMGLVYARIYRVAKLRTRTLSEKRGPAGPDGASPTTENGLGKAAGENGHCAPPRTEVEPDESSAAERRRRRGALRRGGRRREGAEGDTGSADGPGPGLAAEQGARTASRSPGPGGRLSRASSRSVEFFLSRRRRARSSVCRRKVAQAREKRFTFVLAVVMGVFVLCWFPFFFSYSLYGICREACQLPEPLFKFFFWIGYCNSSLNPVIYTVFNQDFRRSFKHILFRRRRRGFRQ
T2 sequence (P19328 whole entry): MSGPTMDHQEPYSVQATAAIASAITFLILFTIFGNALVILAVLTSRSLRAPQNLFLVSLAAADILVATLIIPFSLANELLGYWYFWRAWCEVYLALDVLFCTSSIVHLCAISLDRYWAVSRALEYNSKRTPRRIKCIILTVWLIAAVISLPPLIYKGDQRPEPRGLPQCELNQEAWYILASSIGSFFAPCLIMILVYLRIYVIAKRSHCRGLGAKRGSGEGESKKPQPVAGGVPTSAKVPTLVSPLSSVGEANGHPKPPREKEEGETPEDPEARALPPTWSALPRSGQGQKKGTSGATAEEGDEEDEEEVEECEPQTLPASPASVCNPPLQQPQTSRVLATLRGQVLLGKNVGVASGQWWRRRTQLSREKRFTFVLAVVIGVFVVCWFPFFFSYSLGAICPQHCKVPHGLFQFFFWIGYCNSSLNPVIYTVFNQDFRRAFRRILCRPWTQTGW
T2 sequence (P22909 whole entry): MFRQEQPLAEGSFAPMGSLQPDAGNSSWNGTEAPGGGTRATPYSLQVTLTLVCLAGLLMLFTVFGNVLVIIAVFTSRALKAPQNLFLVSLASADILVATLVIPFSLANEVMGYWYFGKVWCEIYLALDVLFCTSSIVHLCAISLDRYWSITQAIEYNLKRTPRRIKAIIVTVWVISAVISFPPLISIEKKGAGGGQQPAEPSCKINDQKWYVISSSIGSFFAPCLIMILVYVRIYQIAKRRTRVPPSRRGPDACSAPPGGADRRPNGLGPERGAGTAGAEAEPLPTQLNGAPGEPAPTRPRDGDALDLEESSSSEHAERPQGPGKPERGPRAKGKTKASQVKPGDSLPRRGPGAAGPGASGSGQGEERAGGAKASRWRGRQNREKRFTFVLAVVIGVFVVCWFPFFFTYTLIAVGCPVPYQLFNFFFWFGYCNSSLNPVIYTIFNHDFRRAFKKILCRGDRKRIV
In short: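 Rat cerebral cortex membranes (male Sprague–Dawley) were washed in Tris-HCl pH 7.4 and resuspended with 10 μM pargiline and 0.1% ascorbic acid. They were incubated 30 min at 25 °C with 0.5–1.5 nM [3H]rauwolscine. Nonspecific binding was taken with 10 μM phentolamine. Filtration and scintillation counting followed, and Ki was obtained by Cheng–Prusoff.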

D(2) dopamine receptor = D(2) dopamine receptor (Rattus norvegicus, UniProt P61169); test: Displacement of [3H]spiperone from rat brain Dopamine receptor D2
Chain of D(2) dopamine receptor (P61169 whole entry): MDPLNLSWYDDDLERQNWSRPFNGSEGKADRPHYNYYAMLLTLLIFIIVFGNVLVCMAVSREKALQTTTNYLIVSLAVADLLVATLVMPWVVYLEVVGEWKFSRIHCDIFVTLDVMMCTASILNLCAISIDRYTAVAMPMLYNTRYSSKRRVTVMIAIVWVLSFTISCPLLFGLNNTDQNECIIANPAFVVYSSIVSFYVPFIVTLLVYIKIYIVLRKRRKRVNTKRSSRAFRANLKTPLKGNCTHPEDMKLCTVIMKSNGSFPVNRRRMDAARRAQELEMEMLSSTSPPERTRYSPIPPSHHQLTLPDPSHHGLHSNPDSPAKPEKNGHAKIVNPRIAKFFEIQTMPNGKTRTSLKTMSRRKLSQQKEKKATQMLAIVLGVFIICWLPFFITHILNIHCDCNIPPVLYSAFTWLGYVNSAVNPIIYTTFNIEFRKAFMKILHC
In short: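 Striata from male Sprague–Dawley rats homogenized in Tris-HCl pH 7.4. Buffer held 10 μM pargiline, 0.1% ascorbic acid, 120 mM NaCl, 5 mM KCl, 2 mM CaCl2, 1 mM MgCl2. Incubated with 0.2–0.6 nM [3H]spiperone for 15 min at 37 °C. Nonspecific binding defined with 1 μM (+)-butaclamol. Filtration, scintillation counting. Ki by Cheng–Prusoff.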

[4] = molecular target: Serotonin 2 (5-HT2) receptor (Rattus norvegicus, UniProt P30994+P08909+P14842); test: Displacement of [3H]ketanserin from rat brain 5-hydroxytryptamine 2 receptor
In short: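 Rat cerebral cortex membranes (male Sprague–Dawley) in Tris-HCl pH 7.4 with 10 μM pargiline and 0.1% ascorbic acid were incubated 20 min at 37 °C with 0.7–1.3 nM [3H]ketanserin (5-HT2A). Nonspecific binding was defined by 2 μM ketanserin. Bound label was counted after filtration, and Ki was derived by Cheng–Prusoff.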

[5] = molecular target: T3, Alpha-1B adrenergic receptor (Rattus norvegicus) (UniProt P15823); test: Antagonism of Alpha-1B adrenergic receptor subtype (-)-phenylephrine-induced contraction of rat spleen; assay type: functional, tissue-based
T3 sequence (whole entry): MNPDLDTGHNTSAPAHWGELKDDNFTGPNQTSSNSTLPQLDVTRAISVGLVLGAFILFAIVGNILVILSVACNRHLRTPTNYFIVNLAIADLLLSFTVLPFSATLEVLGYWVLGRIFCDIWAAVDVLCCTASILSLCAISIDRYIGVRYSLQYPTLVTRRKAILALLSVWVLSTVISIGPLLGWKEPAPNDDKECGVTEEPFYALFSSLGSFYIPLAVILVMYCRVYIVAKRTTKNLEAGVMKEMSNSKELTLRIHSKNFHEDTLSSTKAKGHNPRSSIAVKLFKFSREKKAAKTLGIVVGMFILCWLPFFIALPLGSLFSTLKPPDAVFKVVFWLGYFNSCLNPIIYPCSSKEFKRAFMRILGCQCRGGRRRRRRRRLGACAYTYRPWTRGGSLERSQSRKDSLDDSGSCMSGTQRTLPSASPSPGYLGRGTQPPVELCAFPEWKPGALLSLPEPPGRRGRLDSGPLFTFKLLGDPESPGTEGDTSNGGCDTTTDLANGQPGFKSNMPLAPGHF
In short: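 Rat spleen, isometric cumulative (–)-phenylephrine curves at 30-min intervals; first discarded, second taken as control. Antagonist was equilibrated 30 min before the next curve.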

[6] = molecular target: T4, Alpha-1B adrenergic receptor (Homo sapiens, UniProt P35368); test: Displacement of [3H]prazosin from human cloned Alpha-1B adrenergic receptor
T4 sequence (P35368 whole entry): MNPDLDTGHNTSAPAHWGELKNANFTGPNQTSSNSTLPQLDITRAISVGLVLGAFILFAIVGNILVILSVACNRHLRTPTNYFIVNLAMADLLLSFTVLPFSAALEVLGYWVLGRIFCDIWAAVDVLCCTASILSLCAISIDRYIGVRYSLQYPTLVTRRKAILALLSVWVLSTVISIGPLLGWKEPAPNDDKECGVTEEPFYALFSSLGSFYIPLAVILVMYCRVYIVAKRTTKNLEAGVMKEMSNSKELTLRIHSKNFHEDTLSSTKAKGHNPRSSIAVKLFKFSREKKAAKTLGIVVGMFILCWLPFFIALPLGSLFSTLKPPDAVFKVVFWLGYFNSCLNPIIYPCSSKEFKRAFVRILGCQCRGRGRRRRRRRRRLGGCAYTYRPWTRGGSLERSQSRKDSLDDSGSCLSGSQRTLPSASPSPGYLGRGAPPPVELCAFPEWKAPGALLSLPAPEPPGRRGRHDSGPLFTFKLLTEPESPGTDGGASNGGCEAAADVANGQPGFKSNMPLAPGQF
In short: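 CHO cells stably transfected with each human α1 subtype; 30 μg membrane protein in 50 mM Tris-HCl pH 7.4 with 0.1–0.4 nM [3H]prazosin, 30 min at 25 °C. Competitors 1 pM–10 μM. Nonspecific binding defined with 10 μM phentolamine. Filtration, scintillation counting. Ki by Cheng–Prusoff; 2–3 experiments in triplicate.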

SMILES | pD2 [1] | Log Ki [3] | Log Ki [4] | also measured
NCCc1c[nH]c2ccc(O)cc12 | 7.3 | – | – | –
NCCc1c[nH]c2ccc(C(N)=O)cc12 | 8.45 | – | – | –
COc1ccccc1N1CCN(CCN2C(=O)CC3(CCCC3)CC2=O)CC1 [BMY-7378] | – | -5.93 | -6.31 | pD2 [2]: 9.27; Ki (D(2) dopamine receptor): 49 nM; pKb [5]: 7.55
CCCN(CCC)C1CCc2cccc(O)c2C1 (stereo unspecified) [8-OH-DPAT] | – | -6.08 | < -6 | Ki [6]: > 1000 nM; Log Ki (D(2) dopamine receptor): < -6
